From PMC11634041 (Nature, 2024)

How the values were obtained:
human HCN1 (full length) = molecular target: T1, human HCN1 (full length) (Homo sapiens, UniProt O60741); test: two-electrode voltage clamp, oocytes; format: cell-based; details: 30 μM propofol, 20 min incubation; pH 7.4; allosteric inhibitor
T1 sequence (O60741 1-890): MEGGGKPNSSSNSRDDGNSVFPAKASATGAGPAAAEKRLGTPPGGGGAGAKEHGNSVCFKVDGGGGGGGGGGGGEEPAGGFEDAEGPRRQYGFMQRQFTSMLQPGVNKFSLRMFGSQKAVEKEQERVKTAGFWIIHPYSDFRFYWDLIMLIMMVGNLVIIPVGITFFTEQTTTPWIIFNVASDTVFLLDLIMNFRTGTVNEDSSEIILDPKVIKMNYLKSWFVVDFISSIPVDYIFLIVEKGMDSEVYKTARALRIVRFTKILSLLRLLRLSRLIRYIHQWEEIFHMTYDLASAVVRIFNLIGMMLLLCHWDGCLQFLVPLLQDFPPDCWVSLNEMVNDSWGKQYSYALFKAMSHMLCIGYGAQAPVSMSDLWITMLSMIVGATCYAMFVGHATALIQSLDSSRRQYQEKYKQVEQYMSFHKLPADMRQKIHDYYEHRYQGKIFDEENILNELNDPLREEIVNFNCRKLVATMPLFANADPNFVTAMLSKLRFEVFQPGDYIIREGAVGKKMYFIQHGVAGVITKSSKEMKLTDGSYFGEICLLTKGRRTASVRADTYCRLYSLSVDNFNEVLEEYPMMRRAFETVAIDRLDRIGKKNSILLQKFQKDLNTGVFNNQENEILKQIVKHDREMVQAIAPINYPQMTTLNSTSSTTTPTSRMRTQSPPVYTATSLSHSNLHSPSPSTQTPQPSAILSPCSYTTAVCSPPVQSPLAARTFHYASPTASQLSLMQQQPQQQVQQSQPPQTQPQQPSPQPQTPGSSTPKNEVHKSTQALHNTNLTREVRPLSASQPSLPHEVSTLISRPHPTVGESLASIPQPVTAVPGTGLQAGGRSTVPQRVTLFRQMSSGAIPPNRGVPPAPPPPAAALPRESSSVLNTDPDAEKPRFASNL
In short: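 Full-length human HCN1 RNA (wild type or mutant), made by in vitro transcription, injected into defolliculated Xenopus laevis oocytes. Oocytes stored at 16°C in 1:2 diluted L-15 medium with 2.5% penicillin-streptomycin and 5 mM HEPES pH 7.5. Two-electrode clamp used 3 M KCl-filled electrodes (0.1–0.5 MΩ current, 1–5 MΩ voltage).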

[1] = molecular target: spHCN (R332C background, Alexa-488 labelled, called WT) (Strongylocentrotus purpuratus, UniProt O76977, R332C/M375L); test: two-electrode voltage clamp, oocytes; format: cell-based; details: 100 μM ZD7288; pore blocker control; Alexa-488-labelled channel
cryo-EM structure = molecular target: the molecule itself; test: cryo-EM structure

CC(C)c1cccc(C(C)C)c1O [propofol, 2,6-di-iso-propylphenol]
ΔV1/2 (mV) / I / Iapo (%) (human HCN1 (full length)): −30.9 ± 6.4 mV

CCN(c1ccccc1)c1cc(NC)[n+](C)c(C)n1 [ZD7288]
two-electrode voltage clamp, oocytes [1]: currents from spHCN M375L channels are blocked by the HCN-channel blocker ZD7288

B1: human HCN1EM M305L in lipid nanodiscs (natural protein, UniProt O60741 1-890, looked up)
chain: MEGGGKPNSSSNSRDDGNSVFPAKASATGAGPAAAEKRLGTPPGGGGAGAKEHGNSVCFKVDGGGGGGGGGGGGEEPAGGFEDAEGPRRQYGFMQRQFTSMLQPGVNKFSLRMFGSQKAVEKEQERVKTAGFWIIHPYSDFRFYWDLIMLIMMVGNLVIIPVGITFFTEQTTTPWIIFNVASDTVFLLDLIMNFRTGTVNEDSSEIILDPKVIKMNYLKSWFVVDFISSIPVDYIFLIVEKGMDSEVYKTARALRIVRFTKILSLLRLLRLSRLIRYIHQWEEIFHMTYDLASAVVRIFNLIGMLLLLCHWDGCLQFLVPLLQDFPPDCWVSLNEMVNDSWGKQYSYALFKAMSHMLCIGYGAQAPVSMSDLWITMLSMIVGATCYAMFVGHATALIQSLDSSRRQYQEKYKQVEQYMSFHKLPADMRQKIHDYYEHRYQGKIFDEENILNELNDPLREEIVNFNCRKLVATMPLFANADPNFVTAMLSKLRFEVFQPGDYIIREGAVGKKMYFIQHGVAGVITKSSKEMKLTDGSYFGEICLLTKGRRTASVRADTYCRLYSLSVDNFNEVLEEYPMMRRAFETVAIDRLDRIGKKNSILLQKFQKDLNTGVFNNQENEILKQIVKHDREMVQAALPRESSSVLNTDPDAEKPRFASNL
binding result (cryo-EM structure): binds
